From ChEMBL document CHEMBL3797090, “One-pot synthesis of 1,4-dihydroxy-2-((E)-1-hydroxy-4-phenylbut-3-enyl)anthracene-9,10-diones as novel shikonin analogs and evaluation of their antiproliferative activities” (Bioorg Med Chem Lett, 2016)

Assays:
[1] = test system: MDA-MB-231; assay: Cytotoxicity against human MDA-MB-231 cells assessed as reduction in cell growth after 72 hrs by cell titer glo assay; format: functional, cell-based; conditions: MDA-MB-231, 72 h
How it was run: (§1)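 IC50, the concentration giving 50% inhibition of cell growth, was read from plots of inhibition against concentration. Values were calculated from three independent experiments.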

[2] = test system: MCF7; assay: Cytotoxicity against human MCF7 cells assessed as reduction in cell growth after 72 hrs by cell titer glo assay; format: functional, cell-based; conditions: MCF7, 72 h; how it was run: as §1
[3] = test system: HeLa; assay: Cytotoxicity against human HeLa cells assessed as reduction in cell growth after 72 hrs by cell titer glo assay; format: functional, cell-based
[4] = Cytotoxicity against human MIAPaCa2 cells assessed as reduction in cell growth after 72 hrs by cell titer glo assay; format: functional, cell-based; conditions: MIA PaCa-2, 72 h
[5] = Cytotoxicity against human MCF10 cells assessed as cell viability at 33.3 uM after 72 hrs by cell titer glo assay; format: cell-based; conditions: read-out: Activity
How it was run: (§2)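 The highest concentration tested was 33.3 μM, in a series running down to 0.0152 μM. Results came from three independent experiments.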

[6] = test system: MCF7; assay: Cytotoxicity against human MCF7 cells assessed as cell viability at 33.3 uM after 72 hrs by cell titer glo assay; format: functional; conditions: MCF7, 72 h, read-out: Activity; how it was run: as §2
[7] = Cytotoxicity against human MIAPaCa2 cells assessed as cell viability at 33.3 uM after 72 hrs by cell titer glo assay; format: functional; conditions: MIA PaCa-2, 72 h, read-out: Activity; how it was run: as §2
[8] = test system: MDA-MB-231; assay: Cytotoxicity against human MDA-MB-231 cells assessed as cell viability at 33.3 uM after 72 hrs by cell titer glo assay; format: functional; conditions: MDA-MB-231, 72 h, read-out: Activity; how it was run: as §2
[9] = test system: HeLa; assay: Cytotoxicity against human HeLa cells assessed as cell viability at 33.3 uM after 72 hrs by cell titer glo assay; format: functional; conditions: read-out: Activity; how it was run: as §2
[10] = test system: MCF10; assay: Cytotoxicity against human MCF10 cells assessed as reduction in cell growth after 72 hrs by cell titer glo assay; format: cell-based; conditions: MCF10, 72 h
How it was run: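 Non-tumour mammary epithelial cells exposed to an 8-point series (33.3, 11.1, 3.7, 1.23, 0.41, 0.137, 0.0457, 0.0152 μM). IC50 is the concentration giving 50% growth inhibition, read from the plot of inhibition against concentration and calculated from three independent experiments.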

SMILES | IC50 [1] | IC50 [2] | IC50 [3] | IC50 [4] | viability at 72 h, 33.3 µM [5] | viability at 33.3 µM [6] | viability at 33.3 µM [7] | viability at 33.3 µM [8] | viability at 33.3 µM [9] | IC50 [10]
O=C1c2ccccc2C(=O)c2c(O)c(C(O)C/C=C/c3cccc(F)c3)cc(O)c21 (stereo unspecified) | 26.5 µM | 32.1 µM | 25.2 µM | 26.3 µM | > 50% | – | – | – | – | –
COc1ccccc1/C=C/CC(O)c1cc(O)c2c(c1O)C(=O)c1ccccc1C2=O (stereo unspecified) | – | – | 29 µM | – | > 50% | > 50% | > 50% | > 50% | – | –
O=C1c2ccccc2C(=O)c2c(O)c(C(O)C/C=C/c3ccc(Cl)cc3)cc(O)c21 (stereo unspecified) | 28.5 µM | 32.3 µM | 27.4 µM | 27.4 µM | > 50% | – | – | – | – | –
O=C1c2ccccc2C(=O)c2c(O)c(C(O)C/C=C/c3ccccc3Cl)cc(O)c21 (stereo unspecified) | – | 31.5 µM | 27.2 µM | – | > 50% | – | > 50% | – | – | –
O=C1c2ccccc2C(=O)c2c(O)c(C(O)C/C=C/c3ccc(Br)cc3)cc(O)c21 (stereo unspecified) | – | – | – | – | > 50% | > 50% | > 50% | > 50% | > 50% | –
O=C1c2ccccc2C(=O)c2c(O)c(C(O)C/C=C/c3cccc(Cl)c3)cc(O)c21 (stereo unspecified) | 31.2 µM | 32.2 µM | 25.8 µM | 26.4 µM | > 50% | – | – | – | – | –
Cc1ccc(/C=C/CC(O)c2cc(O)c3c(c2O)C(=O)c2ccccc2C3=O)cc1 (stereo unspecified) | – | – | 29 µM | – | > 50% | > 50% | > 50% | > 50% | – | –
Cc1cccc(/C=C/CC(O)c2cc(O)c3c(c2O)C(=O)c2ccccc2C3=O)c1 (stereo unspecified) | – | 32.8 µM | 27.2 µM | 28.5 µM | > 50% | – | – | > 50% | – | –
Cc1ccccc1/C=C/CC(O)c1cc(O)c2c(c1O)C(=O)c1ccccc1C2=O (stereo unspecified) | – | 32.8 µM | 28.3 µM | 26.1 µM | > 50% | – | – | > 50% | – | –
O=C1c2ccccc2C(=O)c2c(O)c(C(O)C/C=C/c3ccccc3)cc(O)c21 (stereo unspecified) | – | – | 18.6 µM | – | > 50% | > 50% | > 50% | > 50% | – | –
O=C1c2ccccc2C(=O)c2c(O)c(C(O)C/C=C/c3ccccc3Br)cc(O)c21 (stereo unspecified) | 30.7 µM | 31.1 µM | 25.6 µM | 27.1 µM | > 50% | – | – | – | – | –
O=C1c2ccccc2C(=O)c2c(O)c(C(O)C/C=C/c3cccc(Br)c3)cc(O)c21 (stereo unspecified) | – | 31.7 µM | 29.1 µM | 27.6 µM | > 50% | – | – | > 50% | – | –
COc1ccc(/C=C/CC(O)c2cc(O)c3c(c2O)C(=O)c2ccccc2C3=O)cc1 (stereo unspecified) | 26.9 µM | 32.8 µM | 24.1 µM | 26.3 µM | > 50% | – | – | – | – | –
O=C1c2ccccc2C(=O)c2c(O)c(C(O)C/C=C/c3ccc(F)cc3)cc(O)c21 (stereo unspecified) | 28 µM | 28.5 µM | 32.9 µM | 23.2 µM | > 50% | – | – | – | – | –
O=C1c2ccccc2C(=O)c2c(O)c(C(O)C/C=C/c3ccccc3F)cc(O)c21 (stereo unspecified) | 29.2 µM | – | 28.7 µM | 27.3 µM | > 50% | > 50% | – | – | – | –
O=C1C2=C(C(=O)c3ccccc31)C(O)C1=C(O)CC(c3ccccc3)C1=C2O (stereo unspecified) | 28.8 µM | – | 29.2 µM | 27.7 µM | > 50% | > 50% | – | – | – | –
COc1cccc(/C=C/CC(O)c2cc(O)c3c(c2O)C(=O)c2ccccc2C3=O)c1 (stereo unspecified) | – | – | 28 µM | 27.1 µM | > 50% | > 50% | – | > 50% | – | –
COc1cccc2c1C(=O)c1c(O)c3c(c(O)c1C2=O)C[C@@](O)(C(=O)CO)C[C@@H]3O[C@H]1C[C@H](N)[C@H](O)[C@H](C)O1 [DOXORUBICIN] | 0.16 µM | – | – | – | – | – | – | – | – | 0.16 µM
CC(C)=CC[C@@H](O)C1=CC(=O)c2c(O)ccc(O)c2C1=O [SHIKONIN] | 3.94 µM | 5.49 µM | 6.42 µM | 0.04 µM | – | – | – | – | – | 4.56 µM
